Results reported in paper PMC6733178 (ACS Omega, 2019).
Converted amounts (≈) assume the structure as drawn.

Tests used:
[1] = test system: S. aureus ATCC 25923 (Sa); assay: MIC, broth microdilution with resazurin; assay type: cell-based, Staphylococcus aureus; settings: Staphylococcus aureus, ATCC25923, read-out: MIC Values Sa
How it was run: (§1)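 CLSI broth microdilution. Strains were grown overnight at 35 °C on TSA or TSA with 5% sheep blood. Colonies were suspended in 0.9% saline to 0.5 McFarland, then diluted 1:100 in Mueller Hinton broth (about 1 × 10^6 CFU/mL). Test compound (2 mg/mL DMSO stock) was serially diluted 1:2 from 50 µg/mL final. Resazurin was added at 8 µg/mL final, and plates were incubated 35 °C for 20–24 h and read visually. MIC is the lowest concentration without the resazurin colour change. Each plate carried untreated, DMSO and antibiotic controls.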

[2] = test system: S. epidermidis 700296 (Se); assay: MIC, broth microdilution with resazurin; assay type: cell-based; settings: Staphylococcus epidermidis, read-out: MIC Values Se
[3] = test system: S. aureus ATCC 33591 (Sa91); assay: MIC, broth microdilution with resazurin; assay type: cell-based, Staphylococcus aureus; settings: Staphylococcus aureus, ATCC33591, read-out: MIC Values Sa91
How it was run: as §1

[4] = test system: S. aureus BAA-2312 (Sa12); assay: MIC, broth microdilution with resazurin; assay type: cell-based, Staphylococcus aureus; settings: Staphylococcus aureus, BAA2312, read-out: MIC Values Sa12
How it was run: as §1

[5] = test system: S. aureus ATCC 700699 (Sa99); assay: MIC, broth microdilution with resazurin; assay type: cell-based, Staphylococcus aureus; settings: for MIC: Staphylococcus aureus, ATCC700699, read-out: MIC Values Sa99
How it was run: as §1

[6] = test system: S. aureus ATCC 33592 (Sa92); assay: MIC, broth microdilution with resazurin; assay type: cell-based, Staphylococcus aureus; settings: Staphylococcus aureus, ATCC33592, read-out: MIC Values Sa92
How it was run: as §1

[7] = test system: tested Gram-positive strains (S. aureus incl. MRSA, S. epidermidis, B. subtilis); assay: MIC summarised in the text over the tested Gram-positive strains; assay type: cell-based
[8] = test system: three strains of A. baumannii; assay: MIC summarised in the text over the three A. baumannii strains; assay type: cell-based, Acinetobacter baumannii
How it was run: as §1

[9] = test system: A. baumannii ATCC 747 (Ab47); assay: MIC, broth microdilution with resazurin; assay type: cell-based, Acinetobacter baumannii; settings: Acinetobacter baumannii, ATCC747, read-out: MIC Ab47
How it was run: as §1

[10] = test system: A. baumannii ATCC 19606 (Type Strain, AB06); assay: MIC, broth microdilution with resazurin; assay type: cell-based, Acinetobacter baumannii; settings: Acinetobacter baumannii, ATCC19606, read-out: MIC Ab06
How it was run: as §1

Compound | MIC [1] [µg/mL] | MIC [2] [µg/mL] | MIC [3] [µg/mL] | MIC [4] [µg/mL] | MIC [5] [µg/mL] | MIC [6] [µg/mL] | activity against the tested strains (in words) [7] | MIC Values Sa99 ([5]; antibiotic-resistant strain, NA = No Activity) | activity against A. baumannii strains (in words) [8] | MIC [9] [µg/mL] | MIC [10] [µg/mL] | MIC value as low as ([7]; lowest MIC over the tested Gram-positive / MRSA strains) [µg/mL]
O=C(O)c1ccc(-n2cc(/C=N/N(Cc3ccccc3)c3ccccc3)c(-c3cccc(F)c3)n2)cc1 [Compound 6, 4-[4-[(E)-[Benzyl(phenyl)hydrazono]methyl]-3-(3-fluorophenyl)pyrazol-1-yl]benzoic Acid] | 1.56 (≈ 3.18 µM) | 1.56 (≈ 3.18 µM) | 1.56 (≈ 3.18 µM) | 1.56 (≈ 3.18 µM) | 1.56 (≈ 3.18 µM) | 1.56 (≈ 3.18 µM) |  |  |  |  |  | 
CN(/N=C/c1cn(-c2ccc(C(=O)O)cc2)nc1-c1cccc(F)c1)c1ccccc1 [Compound 4, 4-{3-(3-Fluorophenyl)-4-[(E)-(2-methyl-2-phenylhydrazinylidene)methyl]-1H-pyrazol-1-yl}benzoic Acid] | 12.5 (≈ 30.2 µM) | 12.5 (≈ 30.2 µM) | 25 (≈ 60.3 µM) | 25 (≈ 60.3 µM) | 25 (≈ 60.3 µM) | 12.5 (≈ 30.2 µM) | moderate growth inhibition |  |  |  |  | 
O=C(O)c1ccc(-n2cc(/C=N/Nc3cccc(Cl)c3F)c(-c3ccc(F)cc3)n2)cc1 [Compound 29, 4-[4-[(E)-[(3-Chloro-2-fluorophenyl)hydrazono]methyl]-3-(4-fluorophenyl)pyrazol-1-yl]benzoic Acid] | 6.25 (≈ 13.8 µM) | 12.5 (≈ 27.6 µM) | 12.5 (≈ 27.6 µM) | 3.12 (≈ 6.9 µM) | 1.56 (≈ 3.44 µM) | 1.56 (≈ 3.44 µM) |  |  |  |  |  | 
O=C(O)c1ccc(-n2cc(/C=N/Nc3cc(F)ccc3F)c(-c3cccc(F)c3)n2)cc1 [Compound 11, 4-[4-[(E)-[(2,5-Difluorophenyl)hydrazono]methyl]-3-(3-fluorophenyl)pyrazol-1-yl]benzoic Acid] | 12.5 (≈ 28.6 µM) | 12.5 (≈ 28.6 µM) | 12.5 (≈ 28.6 µM) | 12.5 (≈ 28.6 µM) | 6.25 (≈ 14.3 µM) | 3.12 (≈ 7.16 µM) |  |  |  |  |  | 
O=Cc1cn(-c2ccc(C(=O)O)cc2)nc1-c1cccc(F)c1 [3a, 4-[3-(3-Fluorophenyl)-4-formyl-pyrazol-1-yl]benzoic Acid] |  |  |  |  |  |  |  | did not show any activity |  |  |  | 
O=C(O)c1ccc(-n2cc(/C=N/Nc3ccc(Br)cc3)c(-c3cccc(F)c3)n2)cc1 [Compound 10, 4-[4-[(E)-[(4-Bromophenyl)hydrazono]methyl]-3-(3-fluorophenyl)pyrazol-1-yl]benzoic Acid] | 12.5 (≈ 26.1 µM) | 12.5 (≈ 26.1 µM) | 12.5 (≈ 26.1 µM) | 12.5 (≈ 26.1 µM) | 6.25 (≈ 13 µM) | 6.25 (≈ 13 µM) |  |  | moderate activity | 6.25 (≈ 13 µM) | 3.12 (≈ 6.52 µM) | 
O=C(O)c1ccc(-n2cc(/C=N/Nc3ccc(F)cc3)c(-c3ccc(F)cc3)n2)cc1 [Compound 26, 4-[3-(4-Fluorophenyl)-4-[(E)-[(4-fluorophenyl)hydrazono]methyl]pyrazol-1-yl]benzoic Acid] | 12.5 (≈ 29.9 µM) | 25 (≈ 59.8 µM) | 25 (≈ 59.8 µM) | 25 (≈ 59.8 µM) | 12.5 (≈ 29.9 µM) | 12.5 (≈ 29.9 µM) | moderate activity |  |  | > 25 | 12.5 (≈ 29.9 µM) | 
O=C(O)c1ccc(-n2cc(/C=N/Nc3cccc(Br)c3)c(-c3ccc(F)cc3)n2)cc1 [Compound 27, 4-[4-[(E)-[(3-Bromophenyl)hydrazono]methyl]-3-(4-fluorophenyl)pyrazol-1-yl]benzoic Acid] | 12.5 (≈ 26.1 µM) | 25 (≈ 52.2 µM) | 12.5 (≈ 26.1 µM) | 12.5 (≈ 26.1 µM) | 6.25 (≈ 13 µM) | 3.12 (≈ 6.52 µM) | moderate activity |  |  | 25 (≈ 52.2 µM) | 6.25 (≈ 13 µM) | 
4-[4-[(2-Benzyl-2-phenyl-hydrazino)methyl]-3-(4-fluorophenyl)pyrazol-1-yl]benzoic Acid [Compound 24] |  |  |  |  |  |  | failed to show any significant activity |  |  |  |  | 
O=C(O)c1ccc(-n2cc(/C=N/Nc3c(F)c(F)cc(F)c3F)c(-c3cccc(F)c3)n2)cc1 [Compound 14, 4-[3-(3-Fluorophenyl)-4-[(E)-[(2,3,5,6-tetrafluorophenyl)hydrazono]methyl]pyrazol-1-yl]benzoic Acid] | 12.5 (≈ 26.5 µM) | 25 (≈ 52.9 µM) | 12.5 (≈ 26.5 µM) | 12.5 (≈ 26.5 µM) | 6.25 (≈ 13.2 µM) | 6.25 (≈ 13.2 µM) | moderate activity |  |  |  |  | 
O=C(O)c1ccc(-n2cc(/C=N/Nc3ccc(C(F)(F)F)cc3)c(-c3cccc(F)c3)n2)cc1 [Compound 16, 4-[3-(3-Fluorophenyl)-4-[(E)-[[4-(trifluoromethyl)phenyl]hydrazono]methyl]pyrazol-1-yl]benzoic Acid] | 12.5 (≈ 26.7 µM) | 12.5 (≈ 26.7 µM) | 6.25 (≈ 13.3 µM) | 12.5 (≈ 26.7 µM) | 6.25 (≈ 13.3 µM) | 6.25 (≈ 13.3 µM) | moderate activity |  |  |  |  | 
O=C(O)c1ccc(-n2cc(/C=N/Nc3cccc(Cl)c3)c(-c3cccc(F)c3)n2)cc1 [Compound 8, 4-[4-[(E)-[(3-Chlorophenyl)hydrazono]methyl]-3-(3-fluorophenyl)pyrazol-1-yl]benzoic Acid] | 6.25 (≈ 14.4 µM) | 12.5 (≈ 28.7 µM) | 12.5 (≈ 28.7 µM) | 12.5 (≈ 28.7 µM) | 3.12 (≈ 7.19 µM) | 6.25 (≈ 14.4 µM) |  |  | moderate activity | 12.5 (≈ 28.7 µM) | 6.25 (≈ 14.4 µM) | 
O=C(O)c1ccc(-n2cc(/C=N/Nc3ccc([N+](=O)[O-])cc3)c(-c3ccc(F)cc3)n2)cc1 [Compound 31, 4-[3-(4-Fluorophenyl)-4-{(E)-[2-(4-nitrophenyl)hydrazinylidene]methyl}-1H-pyrazol-1-yl]benzoic Acid] |  |  |  |  |  |  | no activity |  |  |  |  | 
O=C(O)c1ccc(N/N=C/c2cn(-c3ccc(C(=O)O)cc3)nc2-c2cccc(F)c2)cc1 [Compound 18, 4-[(2E)-2-[[1-(4-Carboxyphenyl)-3-(3-fluorophenyl)pyrazol-4-yl]methylene]hydrazino]benzoic Acid] |  |  |  |  |  |  | completely ceased the activity |  |  |  |  | 
O=C(O)c1ccc(-n2cc(/C=N/Nc3cccc(Cl)c3F)c(-c3cccc(F)c3)n2)cc1 [Compound 13, 4-[4-[(E)-[(3-Chloro-2-fluorophenyl)hydrazono]methyl]-3-(3-fluorophenyl)pyrazol-1-yl]benzoic Acid] | 3.12 (≈ 6.9 µM) | 6.25 (≈ 13.8 µM) | 6.25 (≈ 13.8 µM) | 12.5 (≈ 27.6 µM) | 3.12 (≈ 6.9 µM) | 0.78 (≈ 1.72 µM) |  |  |  |  |  | 0.78 (≈ 1.72 µM)
O=C(O)c1ccc(-n2cc(/C=N/n3cnnc3)c(-c3cccc(F)c3)n2)cc1 [Compound 19, 4-[3-(3-Fluorophenyl)-4-[(E)-1,2,4-triazol-4-yliminomethyl]pyrazol-1-yl]benzoic Acid] |  |  |  |  |  |  | completely ceased the activity |  |  |  |  | 
O=C(O)c1ccc(-n2cc(/C=N/Nc3c(F)c(F)c(F)c(F)c3F)c(-c3cccc(F)c3)n2)cc1 [Compound 15, 4-[3-(3-Fluorophenyl)-4-[(E)-[(2,3,4,5,6-pentafluorophenyl)hydrazono]methyl]pyrazol-1-yl]benzoic Acid] | 12.5 (≈ 25.5 µM) | 25 (≈ 51 µM) | 12.5 (≈ 25.5 µM) | 12.5 (≈ 25.5 µM) | 6.25 (≈ 12.7 µM) | 3.12 (≈ 6.37 µM) | moderate activity |  |  |  |  | 
O=C(O)c1ccc(-n2cc(/C=N/Nc3cc(F)ccc3F)c(-c3ccc(F)cc3)n2)cc1 [Compound 28, 4-[4-[(E)-[(2,5-Difluorophenyl)hydrazono]methyl]-3-(4-fluorophenyl)pyrazol-1-yl]benzoic Acid] | 12.5 (≈ 28.6 µM) | 12.5 (≈ 28.6 µM) | 25 (≈ 57.3 µM) | 12.5 (≈ 28.6 µM) | 6.25 (≈ 14.3 µM) | 6.25 (≈ 14.3 µM) | moderate activity |  |  |  |  | 
N#Cc1ccc(N/N=C/c2cn(-c3ccc(C(=O)O)cc3)nc2-c2ccc(F)cc2)cc1 [Compound 30, 4-[4-[(E)-[(4-Cyanophenyl)hydrazono]methyl]-3-(4-fluorophenyl)pyrazol-1-yl]benzoic Acid] | 12.5 (≈ 29.4 µM) |  |  |  | 6.25 (≈ 14.7 µM) | 12.5 (≈ 29.4 µM) | moderate activity |  |  | 12.5 (≈ 29.4 µM) | 12.5 (≈ 29.4 µM) | 
O=C(O)c1ccc(-n2cc(/C=N/N(Cc3ccccc3)Cc3ccccc3)c(-c3ccc(F)cc3)n2)cc1 [Compound 25, 4-[4-[(E)-(Dibenzylhydrazono)methyl]-3-(4-fluorophenyl)pyrazol-1-yl]benzoic Acid] |  |  |  |  | 6.25 (≈ 12.4 µM) | 3.12 (≈ 6.19 µM) |  |  |  |  |  | 
O=C(O)c1ccc(-n2cc(/C=N/Nc3ccccn3)c(-c3cccc(F)c3)n2)cc1 [Compound 20, 4-[3-(3-Fluorophenyl)-4-{(E)-[2-(pyridin-2-yl)hydrazinylidene]methyl}-1H-pyrazol-1-yl]benzoic Acid] |  |  |  |  |  |  | completely ceased the activity |  |  |  |  | 
